In publication PMC4464950 (Dalton transactions (Cambridge, England : 2003), 2015):

Experiments:
[1] = tested on: HCT116 (colon carcinoma) cells; assay: Trypan blue exclusion cell growth inhibition, HCT116; assay type: cell-based, human
Procedure, shortened: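 HCT116 cells were grown in RPMI 1640 + 10% FBS at 37 °C, humidified 5% CO2, and seeded at 1 × 10⁴ cells/well with test compound. After 48 h, cells were mixed 1:1 with 0.4% trypan blue and counted on a haemocytometer, in triplicate. Points are means of four samples over three experiments. IC50/IC75/IC90 came from sigmoidal fits. Selectivity = IC50 in […] ÷ IC50 in cancer cells.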

plasmid (pBR322) DNA = assay: Electrophoresis mobility shift assay with plasmid DNA; assay type: binding; settings: metal/DNAbp ratios 0.25-2.0; 37 °C, 20 h
Procedure, shortened: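 pBR322 plasmid DNA (20 µg/mL) in 5 mM Tris/HCl, 50 mM NaClO4, pH 7.39, was incubated with test compound at metal complex:DNA bp ratios of […], 37 °C, 20 h, in the dark. Free DNA and cisplatin-treated DNA served as controls. Samples ran on 1% agarose in TAE, 80 V for 1.5 h, then were GelRed-stained 30 min.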

cytochrome c = cytochrome c (Equus caballus, UniProt P00004); assay: ESI-MS metallodrug-protein interaction, cytochrome c; assay type: binding; settings: 3:1 metal/protein, 24 h RT, 20 mM ammonium acetate pH 6.8
Procedure, shortened: (§1)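 Each protein (100 µM) in 20 mM ammonium acetate, pH 6.8, was mixed with test compound at a 3:1 metal/protein ratio and held 24 h at RT. Samples were diluted 20-fold with water and infused directly at 5 µl/min into an ESI Orbitrap (spray 3.1 kV, capillary 45 V, 220 °C, resolution 100,000 at m/z 400). Monoisotopic and average masses were obtained by deconvolution.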

RNase A = target: T1, RNase A (Bos taurus, UniProt P61823); assay: ESI-MS metallodrug-protein interaction, RNase; assay type: binding; settings: 3:1 metal/protein, 24 h RT, 20 mM ammonium acetate pH 6.8
T1 sequence (P61823 27-150): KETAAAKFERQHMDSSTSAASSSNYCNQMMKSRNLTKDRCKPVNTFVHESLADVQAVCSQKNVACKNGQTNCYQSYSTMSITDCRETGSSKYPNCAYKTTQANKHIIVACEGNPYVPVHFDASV
Procedure, shortened: as §1

cytochrome c, sequence (P00004 whole entry, the tested form may be a part): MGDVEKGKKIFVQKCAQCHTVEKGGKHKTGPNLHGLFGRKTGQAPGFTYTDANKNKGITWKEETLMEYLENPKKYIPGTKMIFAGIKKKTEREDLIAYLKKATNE

Cc1ccc(C(C)C)cc1.Cc1ccc(C(C)C)cc1.[Cl][Ru][Cl].[Cl][Ru][Cl] [a (Ru), [Ru(p-cymene)Cl(µ-Cl)]2]
IC75 HCT116 ([1]; 48 h incubation, compounds dissolved in DMSO (1%), Trypan blue): 313.3 ± 7.1 µM
Calculated tumour selectivity (IC50 L929/IC50 HCT116) ([1]; IC50 normal cells divided by IC50 cancer cells): 3.3
Effect on mobility of supercoiled form (Form I) of plasmid DNA (plasmid (pBR322) DNA): did not affect the mobility
Interaction with cytochrome c (ESI-MS adducts) (cytochrome c): protein binding of a Ru(p-cymene) fragment
Interaction with RNase (ESI-MS adducts) (RNase A): protein binding of a Ru(p-cymene) fragment
